# SUMO HTRF inh: inhibitors of human SUMOylation (UBC9). P63279. HTRF SUMOylation assay, SAE1/SAE2 + UBC9, in vitro. inhibition, % at 35 µM. hit rate 0.36% among 290,000. AID 2006; in the data active means inhibition above about 50%, passing the limit was not always enough
# Target sequence (P63279 whole entry, looked up): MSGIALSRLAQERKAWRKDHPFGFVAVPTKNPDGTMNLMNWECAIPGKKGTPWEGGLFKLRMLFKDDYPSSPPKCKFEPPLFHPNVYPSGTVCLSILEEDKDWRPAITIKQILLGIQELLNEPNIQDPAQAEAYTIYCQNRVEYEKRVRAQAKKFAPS
# Tb MetRS inh: Trypanosoma brucei MetRS inhibition | purified T. brucei MetRS, ATP depletion, Kinase-Glo luminescence | inhibition, % at 11.9 µM | hit rate 0.4% among 360,000 | AID 624268;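 active means inhibition above a per-plate cutoff of the control wells' mean inhibition plus 3 SD, cut at about 5.5% in these data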
#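 Material – parasite MetRS enzyme · Medium – HEPES-MgCl2-KCl buffer plus DTT, spermine, BSA, pyrophosphatase · Reagent – ATP, methionine and E. coli bulk tRNA substrates · Times – 15 min enzyme-compound preincubation, 2 h reaction, 10 min detection, 25 °C · Measured by – luminescence of leftover ATP · Evaluation – percent inhibition relative to median high and low control wells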
# eIF4E 4G PPI: blocks eIF4E binding to eIF4G; P63073+Q04637; TR-FRET eIF4E-eIF4GI(517-606) binding, 2 h; inhibition, % at 21.7 µM; hit rate 0.37% among 220,000; AID 782
# 14-3-3 Bad PPI: disrupts binding of bovine 14-3-3 zeta to phospho-Bad peptide. AID 781. inhibition, % at 21.7 µM. hit rate 0.71% among 220,000. P63103. TR-FRET 14-3-3zeta/Dy647-pBad peptide displacement, 1 h;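 active means inhibition above about 70%, limit read from the data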
# p97 inhibitor: human p97 ATPase inhibition; P55072; recombinant p97 ATPase, Kinase-Glo ATP luminescence, 3 h; inhibition, % at 8 µM; hit rate 0.42% among 220,000; in the data active means inhibition above about 15%
# p47phox inh: inhibitors of human p47phox binding | hit rate 0.53% among 220,000 | P14598 | p47phox/p22phox peptide binding, fluorescence polarization, 2 h | inhibition, % at 24.7 µM
# Target sequence (P14598 whole entry, looked up): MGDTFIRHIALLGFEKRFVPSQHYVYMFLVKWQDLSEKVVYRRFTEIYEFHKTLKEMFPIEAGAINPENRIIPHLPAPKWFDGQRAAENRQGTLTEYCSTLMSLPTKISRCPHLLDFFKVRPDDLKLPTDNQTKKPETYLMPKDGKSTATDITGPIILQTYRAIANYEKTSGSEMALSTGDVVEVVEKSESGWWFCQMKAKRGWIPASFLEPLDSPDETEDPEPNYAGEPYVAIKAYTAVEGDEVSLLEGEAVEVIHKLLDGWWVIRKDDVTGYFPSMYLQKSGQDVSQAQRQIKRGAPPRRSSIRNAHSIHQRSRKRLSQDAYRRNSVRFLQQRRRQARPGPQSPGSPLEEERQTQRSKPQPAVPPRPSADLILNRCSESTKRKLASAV
# Numbers stand for hits; 0 = inactive; - = no result given; [ ] = remark or other dose. Most compounds without a hit are left out; they make up all but 1.6% or so of the library.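 How the source made its calls, unless noted: active means inhibition above about 30% (limit read from the data); inactive means the rest.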
SMILES,SUMO HTRF inh,Tb MetRS inh,eIF4E 4G PPI,14-3-3 Bad PPI,p97 inhibitor,p47phox inh
Cc1cccc(N2CC(O)(c3cccs3)[N+]3=C2CCCC3)c1 (centres undefined),0,0,0,0,0,0
COc1ccc(-n2cccc2/C=C2\C(=N)N3N=C(C(C)C)SC3=NC2=O)cc1,0,0,0,0,0,0
CC(=O)N1CCN(S(=O)(=O)c2cccc(C(=O)NNC(=O)c3ccc(Br)cc3)c2)CC1,-,0,-,-,-,-
O=[N+]([O-])c1ccc(/C=C/C2=NN(c3ccccc3)C(c3ccco3)C2)cc1 (centres undefined),0,0,0,0,0,34
CCn1[nH]c(=O)c(=Nc2c(C)n(C)n(-c3ccccc3)c2=O)cc1-c1ccc(Cl)cc1,0,0,0,91[fluorescence artefact?],0,0
CS(=O)(=O)Nc1ccccc1C(=O)Nc1cccc(Cl)c1,0,0,0,77,0,0
O=C(O)CSc1nnc(COc2cccc3cccnc23)n1-c1cccc(C(F)(F)F)c1,0,-,68,0,0,0
CCOC(=O)CCCc1sc(N)nc1-c1[nH]c(=O)[nH]c1C,0,0,0,80.4,0,0
Cc1ccc(S(=O)(=O)N2CCCCC2)cc1NC(=O)Cc1cccs1,-,0,-,-,-,-
OC(c1ccc(F)cc1)c1nc(-c2cc3ccccc3o2)cs1 (centres undefined),-,0,-,-,-,-
CCOC(=O)C1CCCN(Cc2cccs2)C1 (centres undefined),0,0,0,71.0,0,0
CCOc1ccccc1CN1CCC(n2nccc2NC(=O)C2CCCC2)CC1,0,0,-,-,-,-
O=C(Cn1cnc2ccc(Br)cc2c1=O)c1cccs1,0,0,0,0,0,0
CCCCN1C(=O)C(=Nc2cccc3cnccc23)c2ccccc21,99,0,0,0,0,0
COc1cccc(/C=c2/s/c(=C(\C#N)C(=O)N3CCOCC3)n(-c3ccccc3)c2=O)c1,0,0,0,76[fluorescence artefact?],0,0
CN(C)S(=O)(=O)c1cccc(N=c2scc(-c3ccc4c(c3)NC(=O)CO4)n2CC2CCCO2)c1 (centres undefined),0,0,0,70.4,0,0
Cc1ccnc(OC(C(=O)O)C(OCc2ccccc2)(c2ccc(F)cc2)c2ccc(F)cc2)n1 (centres undefined),0,0,-,-,-,-
NS(=O)(=O)c1ccc(NC(=O)c2ccc3nccnc3c2)cc1,0,0,94,0,0,0
Cc1[nH]c2ccccc2c1CC(=O)O,0,0,0,0,0,0
COc1cc2cc(C(=O)O)n(C)c2c(OC)c1OC,0,0,0,0,0,60
O=C(c1ccc2oc(CCc3ccccc3)nc2c1)N1CC[C@H](O)C1,0,0,-,-,-,-
Cc1ccc(S(=O)(=O)N2CCC(C(=O)N3CCc4ccccc43)CC2)cc1C,-,0,-,-,-,-
O=C(O)COc1ccccc1C(Nc1cccnc1)c1cc(Cl)c2cccnc2c1O (centres undefined),77,0,0,0,0,0
Cc1ccc2c(c1)C1(OCCCO1)C(=O)N2,0,0,-,-,-,-
COc1ccc(CCCNC(=O)C2Cc3c(-c4ccc(NC(C)=O)cc4)ccnc3O2)cc1 (centres undefined),-,0,-,-,-,-
SMILES,SUMO HTRF inh,Tb MetRS inh,eIF4E 4G PPI,14-3-3 Bad PPI,p97 inhibitor,p47phox inh
CC(=O)c1ccc(NC(=O)CSc2ccsc2[N+](=O)[O-])cc1,0,0,32,0,0,0
CN(CCO)c1nc(N)c2c(N)nc3c(c2c1C#N)CC(=O)N3Cc1cccs1,101.2,0,0,0,0,0
CC(C)c1cn(CC[C@@H]2CC[C@@H](NC(=O)C3CCCCC3)[C@@H](CO)O2)nn1,-,0,-,-,-,-
O=c1[nH]nnc2c1ncn2C1OC(CO)C(O)C1O (centres undefined),-,0,-,-,-,-
O=S(=O)(NCc1ccccc1)c1ccc(Cl)cc1,0,0,0,0,0,0
COc1cc2cc(C(c3nnnn3C3CCCC3)N(C)C3CCCCC3)c(=O)[nH]c2cc1OC (centres undefined),0,0,30,0,0,0
O=C(Nc1cc(C(F)(F)F)ccc1-n1cncn1)c1ccc([N+](=O)[O-])o1,-,0,-,-,-,-
Oc1ccccc1N1CCN(C(=S)NCCc2ccccc2)CC1,0,0,0,0,0,47
CCOC(=O)c1c(NC(=O)C2CC2)sc2c1CC(C)(C)OC2,0,0,0,91.4,0,0
CC1(C)Cc2c(ccc3ccccc23)/C(=C/C(=O)N2CCCCC2)N1,0,0,0,70.8,0,0
CCCCCC(=O)NC(NC(=S)N1CCOCC1)C(Cl)(Cl)Cl (centres undefined),0,0,0,0,0,0
O=[N+]([O-])c1ccc(C(=Nc2cccc3ccccc23)N2CCOCC2)cc1,0,0,0,97[fluorescence artefact?],0,0
O=C(O)CC(NC(=O)c1ccccc1NC(=O)c1ccccc1)C(=O)O (centres undefined),0,0,0,0,0,0
O=C(COC(=O)c1ccc2ncsc2c1)Nc1ncc(Cl)cc1Cl,0,0,0,73[fluorescence artefact?],0,0
COc1ccc(OC)c(-c2csc(N(Cc3ccco3)C(=O)c3cccs3)n2)c1,0,0,0,0,0,0
CCCCCCC(=O)NNC(=O)CC(=O)Nc1ccccc1C(=O)O,0,0,0,0,0,0
Cc1ccc(Nc2nc(Cl)nc(N(C)C#N)n2)cc1,0,0,0,0,21,0
Cc1cc(C)c2nc3nc(C)c(C)cc3c(N)c2c1,0,0,0,0,0,34.8
Cc1c(C)n(CC(O)CN2CCOCC2)c2ccccc12 (centres undefined),0,0,0,0,0,66
CC(C)C[C@H]1CN(CCCC[C@@H]2CNC(=O)C(=O)N2CC2CCCCC2)C(=O)C(=O)N1CC1CCCCC1,-,0,-,-,-,-
Cn1cccc1C1CCCN1CC(=O)Nc1ccc(F)c(F)c1F (centres undefined),-,0,-,-,-,-
COc1cc(-c2[nH]ncc2CN(C)Cc2cc(C)[nH]n2)cc(OC)c1OC,0,0,0,0,0,36.4
C/C(=N\Nc1ccc(S(N)(=O)=O)cc1[N+](=O)[O-])c1ccc2c(c1)OCO2,0,0,0,0,0,37
Cc1c(Cl)c(-c2n[nH]c(=S)n2-c2ccc(F)cc2)nn1C,0,0,0,0,0,0
Cc1ccc(-n2nc(-c3ccco3)cc2C(=O)O)c(C)c1,0,0,40,0,0,0
COc1ccc(CCNC(=O)CSc2nnc3c(n2)[nH]c2ccc(F)cc23)cc1OC,0,0,-,-,-,-
CCCOc1ccc(C2=CSC3=NCCN23)cc1[N+](=O)[O-],0,0,-,-,-,-
O=C(COC(=O)c1ccc2ncsc2c1)NC(=O)c1ccccc1,0,0,0,0,0,0
COc1cc(/C=C2\SC(=O)N(c3ccc(Cl)cc3)C2=O)cc([N+](=O)[O-])c1O,95,0,71,93,0,0
